Measured values published in ChEMBL document CHEMBL1125258, “Topographically designed analogues of [D-Pen,D-Pen5]enkephalin” (J Med Chem, 1991).
pIC50, pKi: −log10 of the molar value.

Experiments:
Cavia porcellus = species on record: Cavia porcellus; assay: Percent maximal inhibition (Emax) was measured using guinea pig ileum assay (GPI).; format: functional
Mu-type opioid receptor [1] = target: T1, Mu-type opioid receptor (Rattus norvegicus, UniProt P33535); assay: Binding affinity measured against [3H]CTOP (Opioid receptor mu 1) in rat brain using radioreceptor binding assays.; format: tissue-based
T1 sequence (P33535 whole entry): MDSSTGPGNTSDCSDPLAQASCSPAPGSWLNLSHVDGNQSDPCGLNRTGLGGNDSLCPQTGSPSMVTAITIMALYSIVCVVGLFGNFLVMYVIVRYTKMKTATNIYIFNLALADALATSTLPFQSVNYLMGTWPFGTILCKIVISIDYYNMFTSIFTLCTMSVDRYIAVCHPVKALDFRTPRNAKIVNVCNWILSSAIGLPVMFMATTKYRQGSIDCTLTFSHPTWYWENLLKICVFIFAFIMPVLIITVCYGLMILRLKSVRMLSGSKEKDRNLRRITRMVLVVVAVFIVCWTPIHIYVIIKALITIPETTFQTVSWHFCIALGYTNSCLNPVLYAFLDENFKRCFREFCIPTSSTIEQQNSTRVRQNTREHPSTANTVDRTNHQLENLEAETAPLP
Outline: (§1)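 Male Sprague-Dawley rat whole brain minus cerebellum, homogenised and washed three times (30 min at 25 °C in 50 mM Tris) to remove endogenous opioids. Homogenate at 0.5% final was incubated with 0.5 nM [3H]CTOP in 50 mM Tris-HCl pH 7.4 containing 5 mM MgCl2 and BSA 1 mg/mL for 120 min at 25 °C. Nonspecific binding was defined with 1 μM naltrexone. Bound ligand was collected by filtration and counted by scintillation; duplicates, 2–4 experiments.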

Mu-type opioid receptor [2] = target: Mu-type opioid receptor (Cavia porcellus, UniProt P97266); assay: Inhibitory activity measured against Opioid receptor mu 1 using guinea pig ileum assay (GPI).; format: tissue-based
Sequence of Mu-type opioid receptor (Cavia porcellus, UniProt P97266) (P97266 whole entry): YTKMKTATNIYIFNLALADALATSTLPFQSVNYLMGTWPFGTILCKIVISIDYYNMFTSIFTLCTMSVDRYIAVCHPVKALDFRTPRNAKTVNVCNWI
Outline: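 Longitudinal muscle-myenteric plexus from the ileum of male Hartley guinea pigs (150–400 g) in oxygenated Krebs bicarbonate at 37 °C under 1 g tension. Electrical stimulation at 0.1 Hz with 0.4-ms pulses at supramaximal voltage. Agonist exposure was 3 min, followed by rinse and 8 min re-equilibration. Percent inhibition of contraction was fitted to a logistic equation for IC50; duplicates, 2–4 experiments.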

Mu-type opioid receptor [3] = target: T1, Mu-type opioid receptor; assay: Inhibitory activity measured against [3H]CTOP (Opioid receptor mu 1) in rat brain using radioreceptor binding assays.; format: tissue-based; outline: as §1
[4] = target: T2, Delta-type opioid receptor (Rattus norvegicus, UniProt P33533); assay: Binding affinity measured against [3H]DPDPE (Opioid receptor delta 1 ligand) in rat brain using radioreceptor binding assays.; format: tissue-based
T2 sequence (P33533 whole entry): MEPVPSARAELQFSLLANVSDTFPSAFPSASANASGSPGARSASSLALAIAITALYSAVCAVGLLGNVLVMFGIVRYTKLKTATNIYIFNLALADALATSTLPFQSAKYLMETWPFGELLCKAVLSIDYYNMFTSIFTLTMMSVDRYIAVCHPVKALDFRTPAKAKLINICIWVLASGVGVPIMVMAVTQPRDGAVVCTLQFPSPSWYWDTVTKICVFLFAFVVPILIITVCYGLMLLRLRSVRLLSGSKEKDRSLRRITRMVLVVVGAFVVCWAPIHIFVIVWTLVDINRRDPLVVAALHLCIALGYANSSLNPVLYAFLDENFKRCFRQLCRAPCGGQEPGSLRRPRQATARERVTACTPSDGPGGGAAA
Outline: (§2)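 Male Sprague-Dawley rat brain membranes (minus cerebellum), washed three times to remove endogenous opioids. Specific binding was defined as that displaced by 1 μM naltrexone. Filtration and scintillation counting; duplicates, 2–4 experiments.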

[5] = target: Delta-type opioid receptor (Mus musculus, UniProt P32300); assay: Inhibitory activity measured against Opioid receptor delta 1 using mouse vas deference assay (MVD).
Sequence of Delta-type opioid receptor (Mus musculus, UniProt P32300) (P32300 whole entry): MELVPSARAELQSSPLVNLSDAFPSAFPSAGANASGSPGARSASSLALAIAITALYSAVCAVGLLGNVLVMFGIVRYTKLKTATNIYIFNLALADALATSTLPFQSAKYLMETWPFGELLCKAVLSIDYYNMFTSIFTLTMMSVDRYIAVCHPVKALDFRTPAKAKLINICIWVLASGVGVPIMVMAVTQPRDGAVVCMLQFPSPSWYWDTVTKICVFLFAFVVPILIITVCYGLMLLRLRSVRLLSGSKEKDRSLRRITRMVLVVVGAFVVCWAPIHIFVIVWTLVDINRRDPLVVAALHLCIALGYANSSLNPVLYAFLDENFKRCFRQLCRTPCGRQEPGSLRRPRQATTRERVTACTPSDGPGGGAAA
Outline: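 Vas deferens from male ICR mice (25–30 g) in magnesium-free oxygenated Krebs bicarbonate at 37 °C under 0.5 g tension. Electrical stimulation at 0.1 Hz with 2.0-ms pulses at supramaximal voltage. Agonist contact was 3 min.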

[6] = target: T2, Delta-type opioid receptor; assay: Inhibitory activity measured against [3H]DPDPE (Opioid receptor delta 1 ligand) in rat brain using radioreceptor binding assays.; format: tissue-based; outline: as §2

Compound | E max (Cavia porcellus) | pKi (Mu-type opioid receptor [1]) | pIC50 (Mu-type opioid receptor [2]) | pIC50 (Mu-type opioid receptor [3]) | pKi [4] | pIC50 [5] | pIC50 [6]
C[C@H](c1ccccc1)[C@H]1NC(=O)CNC(=O)[C@H](NC(=O)[C@@H](N)Cc2ccc(O)cc2)C(C)(C)SSC(C)(C)[C@H](C(=O)O)NC1=O | 100% |  |  |  |  |  | 
C[C@H](c1ccc([N+](=O)[O-])cc1)[C@@H]1NC(=O)CNC(=O)[C@H](NC(=O)[C@@H](N)Cc2ccc(O)cc2)C(C)(C)SSC(C)(C)[C@H](C(=O)O)NC1=O [listing 1 of 2 here] |  | 7.62 | 5.57 | 6.98 | 8.47 | 7.57 | 8.38
C[C@H](c1ccc([N+](=O)[O-])cc1)[C@@H]1NC(=O)CNC(=O)[C@H](NC(=O)[C@@H](N)Cc2ccc(O)cc2)C(C)(C)SSC(C)(C)[C@H](C(=O)O)NC1=O [listing 2 of 2 here] | 74% |  |  |  |  |  | 
C[C@@H](c1ccccc1)[C@H]1NC(=O)CNC(=O)[C@H](NC(=O)[C@@H](N)Cc2ccc(O)cc2)C(C)(C)SSC(C)(C)[C@H](C(=O)O)NC1=O | 100% |  |  |  |  |  | 
C[C@@H](c1ccc([N+](=O)[O-])cc1)[C@H]1NC(=O)CNC(=O)[C@H](NC(=O)[C@@H](N)Cc2ccc(O)cc2)C(C)(C)SSC(C)(C)[C@H](C(=O)O)NC1=O [listing 1 of 2 here] |  | 6.62 | 4.91 | 5.99 | 6.74 | 5.75 | 6.65
C[C@@H](c1ccc([N+](=O)[O-])cc1)[C@H]1NC(=O)CNC(=O)[C@H](NC(=O)[C@@H](N)Cc2ccc(O)cc2)C(C)(C)SSC(C)(C)[C@H](C(=O)O)NC1=O [listing 2 of 2 here] | 66% |  |  |  |  |  | 
C[C@H](c1ccccc1)[C@@H]1NC(=O)CNC(=O)[C@H](NC(=O)[C@@H](N)Cc2ccc(O)cc2)C(C)(C)SSC(C)(C)[C@H](C(=O)O)NC1=O (stereo in doubt; 4) | 56% |  |  |  |  |  | 
C[C@H](c1ccc([N+](=O)[O-])cc1)[C@H]1NC(=O)CNC(=O)[C@@H](NC(=O)[C@@H](N)Cc2ccc(O)cc2)C(C)(C)SSC(C)(C)[C@@H](C(=O)O)NC1=O (stereo in doubt; 6) | 73% | 6.28 | 4.59 | 5.66 | 8.26 | 8.34 | 8.16
C[C@H](c1ccc([N+](=O)[O-])cc1)[C@H]1NC(=O)CNC(=O)[C@@H](NC(=O)[C@@H](N)Cc2ccc(O)cc2)C(C)(C)SSC(C)(C)[C@@H](C(=O)O)NC1=O (stereo in doubt; 7) |  |  | < 5.00 | < 5.00 | 6.74 | 6.20 | 6.65
